Experimental findings from ChEMBL document CHEMBL1152519, “Synthesis, structural activity-relationships, and biological evaluation of novel amide-based allosteric binding site antagonists in NR1A/NR2B N-methyl-D-aspartate receptors” (Bioorg Med Chem, 2009) are described below.

Data set [1] has as its target Glutamate NMDA receptor; Grin1/Grin2a (Rattus norvegicus) (UniProt P35439+Q00959). In words: Antagonist activity at rat recombinant NR1/NR2A receptor expressed in Xenopus laevis oocytes assessed as inhibition of glutamate/glycine-induced current at 3 uM by two electrode voltage clamp method relative to control. The data set is classed as functional, cell-based. Conditions: Oocyte. Put shortly:
(§1)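 Xenopus oocytes injected with NR1-1a (3–5 ng) plus NR2A, 2B, 2C or 2D cRNA (7–10 ng), kept at 15 °C. Voltage clamp at −40 mV. Responses to 50 μM glutamate + 30 μM glycine with 3 μM compound, as % of response without compound. NR2A oocytes pre-loaded with 50 μM BAPTA-AM. Mean ± SEM, 4–10 oocytes; paired t-test.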

Data set [2] addresses Glutamate NMDA receptor; Grin1/Grin2b (Rattus norvegicus) (UniProt P35439+Q00960). The data set can be described thus: Antagonist activity at rat recombinant NR1/NR2B receptor expressed in Xenopus laevis oocytes assessed as inhibition of glutamate/glycine-induced current at 3 uM by two electrode voltage clamp method relative to control. The data set is classed as functional, cell-based. Conditions: Oocyte. Put shortly:
as §1

The target of data set [3] is Glutamate NMDA receptor; Grin1/Grin2c (Rattus norvegicus) (UniProt P35439+Q00961). The data set can be described thus: Antagonist activity at rat recombinant NR1/NR2C receptor expressed in Xenopus laevis oocytes assessed as inhibition of glutamate/glycine-induced current at 3 uM by two electrode voltage clamp method relative to control. The data set is classed as functional, cell-based. To be noted: Oocyte. A digest of the protocol:
as §1

The target of data set [4] is Adrenergic receptor alpha-1 (Rattus norvegicus) (UniProt P15823+P23944+P43140). In words: Displacement of [3H]prazosin from alpha1 adrenergic receptor in Wistar rat brain membrane at 3 uM. It counts as cell membranes. Put shortly:
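Wistar rat brain membranes. Percent displacement of 0.25 nM [3H]prazosin by 3 μM compound, run in duplicate.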

The target in data set [5] is Ionotropic glutamate receptor NMDA 1/2D (Rattus norvegicus) (UniProt P35439+Q62645). In words: Antagonist activity at rat recombinant NR1/NR2D receptor expressed in Xenopus laevis oocytes assessed as inhibition of glutamate/glycine-induced current at 3 uM by two electrode voltage clamp method relative to control. Conditions: Oocyte. The data set is classed as functional, cell-based. Put shortly:
as §1

Data set [6] concerns the target Glutamate receptor 1 (Rattus norvegicus) (UniProt P19490). The data set can be described thus: Antagonist activity at rat recombinant GluR1 expressed in Xenopus laevis oocytes assessed as inhibition of glutamate-induced current at 3 uM by two electrode voltage clamp method relative to control. Conditions: Oocyte. It counts as functional, cell-based. A digest of the protocol: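 GluR1 homomers expressed from 5–10 ng cRNA in Xenopus oocytes. Clamped at −40 mV. Currents evoked by 100 μM glutamate with 3 μM compound, expressed as % of control without compound. Mean ± SEM, 4–10 oocytes; paired t-test.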

For data set [7], the target named is Glutamate receptor ionotropic, kainate 2 (Rattus norvegicus) (UniProt P42260). The data set can be described thus: Antagonist activity at rat recombinant GluR6 expressed in Xenopus laevis oocytes assessed as inhibition of concanavalin A/glutamate-induced current at 3 uM by two electrode voltage clamp method relative to control. The data set is classed as functional, cell-based. To be noted: Oocyte. A digest of the protocol: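 Oocytes expressing homomeric GluR6 (5–10 ng cRNA) pretreated 5 min with 10 μM concanavalin-A. Currents evoked by 100 μM glutamate at −40 mV, with or without 3 μM compound, and given as percent of control. Mean ± SEM of 4–10 oocytes; paired t-test.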
Glutamate receptor ionotropic, kainate 2 (Rattus norvegicus), sequence (P42260 whole entry): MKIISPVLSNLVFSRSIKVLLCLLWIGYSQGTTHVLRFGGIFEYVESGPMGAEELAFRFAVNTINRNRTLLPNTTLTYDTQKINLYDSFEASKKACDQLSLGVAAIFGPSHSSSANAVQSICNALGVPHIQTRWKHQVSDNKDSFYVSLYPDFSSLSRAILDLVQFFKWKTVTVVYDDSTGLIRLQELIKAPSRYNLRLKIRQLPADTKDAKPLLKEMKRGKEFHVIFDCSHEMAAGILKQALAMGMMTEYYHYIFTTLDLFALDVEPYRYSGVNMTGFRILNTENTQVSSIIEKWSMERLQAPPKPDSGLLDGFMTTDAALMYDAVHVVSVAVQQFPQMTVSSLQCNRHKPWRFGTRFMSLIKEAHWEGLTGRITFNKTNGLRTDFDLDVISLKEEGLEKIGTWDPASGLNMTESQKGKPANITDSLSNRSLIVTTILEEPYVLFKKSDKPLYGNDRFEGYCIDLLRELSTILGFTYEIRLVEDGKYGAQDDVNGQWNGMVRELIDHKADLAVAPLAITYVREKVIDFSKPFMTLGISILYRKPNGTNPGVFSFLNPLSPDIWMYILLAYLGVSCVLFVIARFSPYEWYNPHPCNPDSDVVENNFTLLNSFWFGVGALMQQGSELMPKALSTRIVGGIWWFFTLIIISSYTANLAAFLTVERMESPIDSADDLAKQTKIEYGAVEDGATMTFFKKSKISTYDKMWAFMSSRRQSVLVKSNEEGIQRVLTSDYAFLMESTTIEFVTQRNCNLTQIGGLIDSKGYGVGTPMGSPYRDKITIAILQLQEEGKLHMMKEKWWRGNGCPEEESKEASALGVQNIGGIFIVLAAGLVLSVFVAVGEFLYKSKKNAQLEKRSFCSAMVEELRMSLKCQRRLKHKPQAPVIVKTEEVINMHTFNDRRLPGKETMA

Data set [8] addresses Glutamate NMDA receptor; GRIN1/GRIN2B (Homo sapiens, UniProt Q05586+Q13224). The data set can be described thus: Antagonist activity at human recombinant NR1/NR2B receptor expressed in frog oocytes assessed as inhibition of glutamate/glycine-induced current by two electrode voltage clamp method. The data set is classed as functional, cell-based, Oocyte. Put shortly: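 Human NR1/NR2B cRNA injected into Xenopus oocytes. Two-electrode voltage clamp at −40 mV, 23 °C, 2–7 d after injection. Glutamate/glycine (50–100 μM/30 μM) applied, then with 5–8 compound concentrations. Bath contains 10 μM EDTA; leak-corrected.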

The target in the next data set is hERG (KCNH2) (Homo sapiens, UniProt Q12809). In words: Displacement of [3H]astemizole from human recombinant ERG expressed in HEK293 cells at 10 uM. The data set is classed as cell-based. To be noted: HEK293 cells expressing human recombinant ERG, probe [3H]astemizole, read-out: Activity.
hERG (KCNH2), sequence (Q12809 whole entry): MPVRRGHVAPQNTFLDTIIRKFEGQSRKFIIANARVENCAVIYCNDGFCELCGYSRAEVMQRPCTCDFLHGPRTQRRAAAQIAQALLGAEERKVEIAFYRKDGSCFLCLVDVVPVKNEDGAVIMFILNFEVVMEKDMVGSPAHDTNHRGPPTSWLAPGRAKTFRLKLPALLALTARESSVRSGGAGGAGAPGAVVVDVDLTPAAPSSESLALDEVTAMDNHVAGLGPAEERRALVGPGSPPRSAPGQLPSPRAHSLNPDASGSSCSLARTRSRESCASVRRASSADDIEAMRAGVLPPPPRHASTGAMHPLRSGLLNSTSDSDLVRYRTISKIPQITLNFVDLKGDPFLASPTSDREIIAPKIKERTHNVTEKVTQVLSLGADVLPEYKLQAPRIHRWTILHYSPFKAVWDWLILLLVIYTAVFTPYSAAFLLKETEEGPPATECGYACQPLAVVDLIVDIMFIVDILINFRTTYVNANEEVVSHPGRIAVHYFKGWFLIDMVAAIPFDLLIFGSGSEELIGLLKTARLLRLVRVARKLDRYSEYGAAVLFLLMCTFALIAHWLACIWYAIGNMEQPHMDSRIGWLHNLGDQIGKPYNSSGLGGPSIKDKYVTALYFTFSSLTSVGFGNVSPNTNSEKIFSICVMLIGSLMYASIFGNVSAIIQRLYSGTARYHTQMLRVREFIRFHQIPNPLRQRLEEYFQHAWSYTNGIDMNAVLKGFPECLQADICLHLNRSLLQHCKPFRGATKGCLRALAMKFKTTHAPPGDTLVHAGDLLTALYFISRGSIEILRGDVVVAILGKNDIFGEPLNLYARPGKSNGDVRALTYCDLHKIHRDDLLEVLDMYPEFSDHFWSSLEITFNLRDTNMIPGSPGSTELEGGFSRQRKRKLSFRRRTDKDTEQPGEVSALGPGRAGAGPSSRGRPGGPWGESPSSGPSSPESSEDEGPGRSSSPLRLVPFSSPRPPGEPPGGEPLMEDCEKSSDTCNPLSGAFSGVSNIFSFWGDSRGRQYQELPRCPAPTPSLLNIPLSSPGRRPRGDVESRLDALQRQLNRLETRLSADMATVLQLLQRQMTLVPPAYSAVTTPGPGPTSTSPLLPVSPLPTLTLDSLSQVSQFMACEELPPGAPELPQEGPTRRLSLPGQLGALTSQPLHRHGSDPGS
Data set [9] addresses Voltage-gated inwardly rectifying potassium channel KCNH2 (Homo sapiens, UniProt Q12809). In words: Displacement of [3H]astemizole from human recombinant ERG expressed in HEK293 cells. The data set is classed as cell-based.

SMILES strings stand for the structures. pIC50, pKi: −log10 of the molar value.

Glutamate NMDA receptor; GRIN1/GRIN2B, sequence (Q13224 whole entry, other chains not shown): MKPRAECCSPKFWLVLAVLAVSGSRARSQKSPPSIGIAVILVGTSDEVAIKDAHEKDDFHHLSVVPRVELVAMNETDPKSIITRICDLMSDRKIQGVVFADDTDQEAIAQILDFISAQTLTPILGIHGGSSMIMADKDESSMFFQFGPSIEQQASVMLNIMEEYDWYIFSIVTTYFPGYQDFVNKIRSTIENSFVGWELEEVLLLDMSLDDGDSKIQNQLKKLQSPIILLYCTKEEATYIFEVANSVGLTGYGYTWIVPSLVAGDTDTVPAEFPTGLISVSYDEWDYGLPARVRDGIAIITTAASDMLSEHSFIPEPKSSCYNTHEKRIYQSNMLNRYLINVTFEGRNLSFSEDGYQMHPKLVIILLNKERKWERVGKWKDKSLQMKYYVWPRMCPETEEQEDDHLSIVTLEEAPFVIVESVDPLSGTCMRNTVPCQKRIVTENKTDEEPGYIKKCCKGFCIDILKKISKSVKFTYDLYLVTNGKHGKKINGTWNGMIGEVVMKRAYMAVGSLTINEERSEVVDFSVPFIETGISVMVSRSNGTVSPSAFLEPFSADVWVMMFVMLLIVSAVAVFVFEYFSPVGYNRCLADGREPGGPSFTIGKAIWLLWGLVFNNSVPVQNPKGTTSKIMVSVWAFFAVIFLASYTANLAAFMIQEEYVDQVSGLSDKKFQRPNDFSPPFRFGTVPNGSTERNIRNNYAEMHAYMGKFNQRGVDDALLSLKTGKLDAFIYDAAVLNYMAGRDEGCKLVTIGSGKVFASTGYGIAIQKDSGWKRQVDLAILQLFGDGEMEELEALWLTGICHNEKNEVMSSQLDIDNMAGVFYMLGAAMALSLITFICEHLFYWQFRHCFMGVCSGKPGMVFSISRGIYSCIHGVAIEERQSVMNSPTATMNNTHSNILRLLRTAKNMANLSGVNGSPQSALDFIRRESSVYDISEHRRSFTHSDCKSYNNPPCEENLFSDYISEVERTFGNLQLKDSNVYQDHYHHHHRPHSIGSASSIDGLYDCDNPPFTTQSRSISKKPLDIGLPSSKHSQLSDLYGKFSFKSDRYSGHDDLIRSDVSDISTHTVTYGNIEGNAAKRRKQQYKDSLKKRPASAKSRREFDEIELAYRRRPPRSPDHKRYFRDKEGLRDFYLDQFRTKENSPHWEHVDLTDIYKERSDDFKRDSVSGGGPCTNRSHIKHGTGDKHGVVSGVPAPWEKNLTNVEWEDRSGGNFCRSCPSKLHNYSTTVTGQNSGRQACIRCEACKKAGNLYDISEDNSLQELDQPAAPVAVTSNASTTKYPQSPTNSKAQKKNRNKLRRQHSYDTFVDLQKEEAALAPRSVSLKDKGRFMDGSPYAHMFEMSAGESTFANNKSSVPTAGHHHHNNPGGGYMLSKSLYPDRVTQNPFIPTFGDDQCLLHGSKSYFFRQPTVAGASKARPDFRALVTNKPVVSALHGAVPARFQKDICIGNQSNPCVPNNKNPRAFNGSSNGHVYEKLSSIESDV
Glutamate receptor 1 (Rattus norvegicus), sequence (P19490 whole entry): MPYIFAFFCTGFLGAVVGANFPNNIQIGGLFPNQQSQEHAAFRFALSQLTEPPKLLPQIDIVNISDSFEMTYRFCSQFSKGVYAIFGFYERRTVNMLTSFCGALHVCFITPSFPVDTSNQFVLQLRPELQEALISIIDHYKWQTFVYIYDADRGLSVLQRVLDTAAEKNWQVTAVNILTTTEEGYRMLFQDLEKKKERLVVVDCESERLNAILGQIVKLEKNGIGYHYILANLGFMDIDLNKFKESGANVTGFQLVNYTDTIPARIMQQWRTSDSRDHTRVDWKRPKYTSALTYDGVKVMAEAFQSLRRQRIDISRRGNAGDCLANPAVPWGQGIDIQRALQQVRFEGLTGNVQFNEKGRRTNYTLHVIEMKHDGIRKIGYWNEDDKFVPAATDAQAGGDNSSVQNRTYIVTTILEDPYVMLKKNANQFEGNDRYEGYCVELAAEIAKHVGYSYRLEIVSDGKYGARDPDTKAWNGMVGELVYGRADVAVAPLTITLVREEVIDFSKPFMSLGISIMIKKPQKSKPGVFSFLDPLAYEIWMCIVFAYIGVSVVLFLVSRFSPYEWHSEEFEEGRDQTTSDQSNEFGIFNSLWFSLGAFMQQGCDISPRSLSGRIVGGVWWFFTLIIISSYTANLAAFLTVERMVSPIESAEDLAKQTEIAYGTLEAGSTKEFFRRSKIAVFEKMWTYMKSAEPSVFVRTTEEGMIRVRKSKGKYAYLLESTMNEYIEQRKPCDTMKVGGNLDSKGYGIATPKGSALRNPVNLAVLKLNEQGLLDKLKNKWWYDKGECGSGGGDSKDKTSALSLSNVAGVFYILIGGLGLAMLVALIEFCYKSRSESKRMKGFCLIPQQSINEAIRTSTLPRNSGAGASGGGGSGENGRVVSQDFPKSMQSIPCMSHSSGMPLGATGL

`CS(=O)(=O)Nc1ccc(CCC(=O)NCCCNc2ccc(Cl)c(Cl)c2)cc1`: the % response in data set [1] was 96%; in data set [2] it was 12%; in data set [3] it was 90%; in [5], 96%; in data set [6] it was 100%; in data set [7] it was 98%. In [4], this compound had an Activity of 19%. The pIC50 in data set [8] was 6.12. Moreover, the inhibition at 10 µM at hERG (KCNH2) is 83%.

`CS(=O)(=O)Nc1ccc(OCC(=O)NCCSc2ccc(Cl)c(Cl)c2)cc1`: the % response in data set [1] was determined as 96%; in data set [2] it was 21%; in data set [3] it was 95%; in data set [5], 96%; in data set [6], 101%; in data set [7] it was 94%. The Activity in [4] was found to be 5%. For the same compound, the pIC50 in data set [8] was 6.44. The inhibition at 10 µM on hERG (KCNH2) amounted to 75%.

On to `CS(=O)(=O)Nc1ccc(CCC(=O)NNC(=S)Nc2ccc(Cl)c(Cl)c2)cc1`, for which the % response in data set [1] was 104%; in data set [2], 12%; in [3], 94%; in data set [5], 92%; in [6], 100%; in data set [7] it was 96%. The pIC50 in data set [8] is 6.57. Besides, the inhibition at 10 µM on hERG (KCNH2) stood at 13%.

With `CS(=O)(=O)Nc1ccc(CCCC(=O)NCCc2ccc(Cl)c(Cl)c2)cc1`, the % response was determined as 99% in [1]; 62% in data set [2]; 102% in data set [3]; 89% in [5]; 102% in data set [6]; 100% in data set [7]. In data set [8], the pIC50 is 5.73.

Turning to `CS(=O)(=O)Nc1ccc(CCC(=O)NCCNc2ccc(Cl)c(Cl)c2)cc1`, the % response stood at 99% in [1], 14% in data set [2], 84% in data set [5] and 98% in data set [7]. Also, the Activity in [4] was determined as 1%. For the same compound, in data set [8], the pIC50 was 7.19.

On to `CS(=O)(=O)Nc1ccc(OCC(=O)NCCOc2ccc(Cl)c(Cl)c2)cc1`, for which the % response is 97% in data set [1]; 21% in data set [2]; 96% in data set [3]; 92% in data set [5]; 100% in [6]; 100% in data set [7]. In data set [4], the Activity worked out at 11%. The pIC50 in data set [8] was 6.42. Further, at hERG (KCNH2), the inhibition at 10 µM amounted to 42%.

As to `CS(=O)(=O)Nc1ccc(OCC(=O)NCCCNc2ccc(Cl)c(Cl)c2)cc1`, the % response in data set [1] came to 106%; in data set [2] it was 12%; in data set [3] it was 97%; in data set [5] it was 100%; in [6], 103%; in [7], 90%. The negative-log IC50 (pIC50) in [8] was 6.71.

As for `CS(=O)(=O)Nc1ccc(CCC(=O)NN2C(=O)c3cc(Cl)c(Cl)cc3C2=O)cc1`, the % response in data set [1] worked out at 101%; in data set [2], 90%; in data set [3] it was 102%; in [5] it was 93%; in [6], 98%; in data set [7] it was 100%. Besides, the pIC50 in data set [8] was 4.38.

For `CS(=O)(=O)Nc1ccc(CCC(=O)NNCCc2ccc(Cl)c(Cl)c2)cc1`, the % response is 106% in [1]; 44% in [2]; 97% in data set [3]; 95% in data set [5]; 100% in [6]; 98% in [7]. Moreover, the pIC50 in data set [8] was 5.32.

Turning to `CS(=O)(=O)Nc1ccc(OCCNCCNc2ccc(Cl)c(Cl)c2)cc1`, the % response in [1] is 91%; in data set [2] it was 17%; in data set [3] it was 100%; in [5], 100%; in data set [6] it was 101%; in [7] it was 98%. The pKi in [9] is 6.52. Besides, the Activity in [4] is 49%. Also, in data set [8], the pIC50 is 7.41. Further, the inhibition at 10 µM at hERG (KCNH2) came out at 97%.

As for `CS(=O)(=O)Nc1ccc(OCCNCC(=O)Nc2ccc(Cl)c(Cl)c2)cc1`, the % response was 108% in [1]; 21% in data set [2]; 94% in data set [3]; 95% in data set [5]; 97% in data set [6]; 98% in [7]. This compound also showed an Activity in [4] of 21%. Also, in data set [8], the pIC50 was 5.95. The inhibition at 10 µM at hERG (KCNH2) turned out to be 67%.

Consider `CS(=O)(=O)Nc1ccc(OCC(=O)NCCCc2ccc(Cl)c(Cl)c2)cc1`, for which the % response in data set [1] came to 99%; in [2] it was 15%; in [3], 96%; in [5], 79%; in [6] it was 100%; in [7] it was 102%. The negative-log IC50 (pIC50) in data set [8] is 7.19. In addition, the inhibition at 10 µM at hERG (KCNH2) is less than 1%.

`CS(=O)(=O)Nc1ccc(CCC(=O)NNC(=O)c2ccc(Cl)c(Cl)c2)cc1`: the % response in data set [1] is 102%; in data set [2], 21%; in [3], 97%; in data set [5], 96%; in data set [6], 100%; in [7] it was 97%. Moreover, the pIC50 in data set [8] was 6.28.

`CS(=O)(=O)Nc1ccc(CCCNCCNc2ccc(Cl)c(Cl)c2)cc1`: the % response in data set [1] was 89%; in data set [2], 21%; in data set [3] it was 104%; in data set [5] it was 91%; in data set [6], 102%; in data set [7], 99%. Further, in data set [9], the negative logarithm of the Ki (pKi) was 7.85. For the same compound, in data set [4], the Activity is 52%. Besides, the pIC50 in data set [8] is 7.72. On hERG (KCNH2), the inhibition at 10 µM was more than 98%.

With `CS(=O)(=O)Nc1ccc(CCC(=O)N2CCN(c3ccc(Cl)c(Cl)c3)CC2)cc1`, the % response was determined as 103% in [1]; 48% in [2]; 100% in data set [3]; 97% in data set [5]; 104% in data set [6]; 101% in data set [7]. In addition, in data set [8], the negative logarithm of the IC50 (pIC50) was 5.44.

Take `CS(=O)(=O)Nc1ccc(CCCN2CCN(c3ccc(Cl)c(Cl)c3)C2=O)cc1`: the % response in data set [1] stood at 96%; in data set [2] it was 17%; in [3], 97%; in [5], 91%; in [6] it was 100%; in data set [7] it was 99%. In data set [8], the pIC50 was 6.20. Besides, the inhibition at 10 µM on hERG (KCNH2) worked out at 81%.

Turning to `CS(=O)(=O)Nc1ccc(OCC(=O)NC/C=C/c2ccc(Cl)c(Cl)c2)cc1`, the % response in data set [1] was determined as 100%; in [2], 14%; in data set [3] it was 95%; in data set [5], 97%; in data set [6], 101%; in data set [7], 94%. This compound also displayed an Activity in data set [4] of 22%. Further, the pIC50 in data set [8] was 7.14. The inhibition at 10 µM at hERG (KCNH2) is 74%.
